Measured values reported in ChEMBL document CHEMBL1142958, “Carboxylated, heteroaryl-substituted chalcones as inhibitors of vascular cell adhesion molecule-1 expression for use in chronic inflammatory diseases” (J Med Chem, 2007).
The source made the active and inactive calls. The calls are words filed in the database; no cut-off is given here.

Key:
[1] = Inhibition of TNF-alpha-induced VCAM1 expression in HPAECs; type: functional, Homo sapiens
How it was run: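 Cells were seeded to reach 90–95% confluency the next day. They were stimulated with TNF-α (1 ng/mL) ± compound (final DMSO 0.25%) for about 16 h and scored visually for toxicity. Cell-surface VCAM-1 was measured by anti-VCAM-1 (0.25 µg/mL, 30 min, 37 °C), then HRP anti-mouse IgG and TMB, read at OD 450 nm. IC50 is relative to the TNF-only response; mean of ≥3 determinations.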

Mus musculus [2] = assay: Reduction of eosinophil level in BALF in ovalbumin-sensitized/challenged Balb/C mouse model of allergic airway inflammation at 100 mg/kg, po after 14 days; type: functional; design: scale not given: the % may be the effect or the level left
[3] = Plasma concentration in ovalbumin-sensitized/challenged Balb/C mouse model of allergic airway inflammation at 100 mg/kg, sc after 14 days; type: ADME, organism-based; design: dose 100 mg/kg, route subcutaneous
How it was run: (§1)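 Ovalbumin/alum-sensitized male Balb/C mice received s.c. doses in 2% Cremophor, bid on days 11–13 and once on day 14. Blood for plasma drug level was collected at euthanasia on day 14, 2–3 h after the final dose.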

[4] = Plasma concentration in ovalbumin-sensitized/challenged Balb/C mouse model of allergic airway inflammation at 150 mg/kg, sc after 14 days; type: ADME, organism-based; design: dose 150 mg/kg, route subcutaneous; how it was run: as §1
Mus musculus [5] = assay: Reduction of eosinophil level in BALF in ovalbumin-sensitized/challenged Balb/C mouse model of allergic airway inflammation at 50 mg/kg, sc after 14 days; type: functional; design: scale not given: the % may be the effect or the level left; details: route subcutaneous
How it was run: (§2)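 Male Balb/C mice, 5–6 weeks old, were sensitized i.p. with ovalbumin (8 µg) emulsified in aluminum hydroxide (1 mg) per mouse. They were then dosed s.c. in 2% Cremophor at 150, 100 or 50 mg/kg bid on days 11–13 and once on day 14. On day 14 lungs were lavaged (DMEM/F-12 + 5% FBS). Eosinophils were expressed as % of ≥300 Diff Quik-stained cytospin cells. Dexamethasone 3 mg/kg i.p. served as positive control.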

Mus musculus [6] = assay: Reduction of eosinophil level in BALF in ovalbumin-sensitized/challenged Balb/C mouse model of allergic airway inflammation at 150 mg/kg, sc after 14 days; type: functional; design: scale not given: the % may be the effect or the level left; details: route subcutaneous; how it was run: as §2
[7] = Plasma concentration in ovalbumin-sensitized/challenged Balb/C mouse model of allergic airway inflammation at 50 mg/kg, sc after 14 days; type: ADME, organism-based; design: dose 50 mg/kg, route subcutaneous; how it was run: as §1
Mus musculus [8] = assay: Inhibition of airway eosinophilia in BALF in sc dosed ovalbumin-sensitized/challenged Balb/C mouse model of allergic airway inflammation after 14 days; type: functional, organism-based; how it was run: as §2
Homo sapiens [9] = species on record: Homo sapiens; assay: Inhibition of TNF-alpha-induced E-selectin expression in HPAECs; type: functional
Mus musculus [10] = assay: Inhibition of tissue eosinophilia in sc dosed ovalbumin-sensitized/challenged Balb/C mouse model of allergic asthma after 14 days; type: functional, organism-based
Rattus norvegicus [11] = species on record: Rattus norvegicus; assay: Inhibition of paw swelling in rat adjuvant arthritis model; type: functional, organism-based
Rattus norvegicus [12] = species on record: Rattus norvegicus; assay: Inhibition of splenomegaly in rat adjuvant arthritis model; type: functional, organism-based
Homo sapiens [13] = species on record: Homo sapiens; assay: Inhibition of TNF-alpha-induced MCP1 expression in HPAECs; type: functional
Mus musculus [14] = assay: Activity in sc dosed ovalbumin-sensitized/challenged Balb/C mouse model of allergic asthma by measuring reduced IgE levels after 14 days; type: functional, organism-based
Mus musculus [15] = assay: Activity in sc dosed ovalbumin-sensitized/challenged Balb/C mouse model of allergic asthma assessed as reduction of elevated lung mRNA levels of Th2 cytokines after 14 days; type: functional, organism-based
PBMC = assay: Inhibition of LPS-induced IL1-beta secretion in HPBMCs at 5 uM; type: functional, cell-based; details: Homo sapiens
Mus musculus [16] = assay: Reduction of airway hyperresponsiveness in sc dosed ovalbumin-sensitized/challenged Balb/C mouse model of allergic asthma after 14 days; type: functional, organism-based

Compound	IC50 [1]	further results
COc1cc(OC)c(-c2ccsc2)cc1/C=C/C(=O)c1ccc(C(=O)O)cc1	2100 nM	
CONC(=O)c1ccc(C(=O)/C=C/c2cc(-c3cc4ccccc4s3)c(OC)cc2OC)cc1	500 nM	
COc1cc(OC)c(-c2cc3ccccc3n2C(=O)OC(C)(C)C)cc1/C=C/C(=O)c1ccc(C(=O)O)cc1	1200 nM	
COc1cc(OC)c(-c2cc3ccccc3[nH]2)cc1/C=C/C(=O)c1ccc(C(=O)O)cc1	900 nM	Activity (Mus musculus [2]): 43%; concentration at 336 h [3]: 14 µM; concentration at 336 h [4]: 19 µM; Activity (Mus musculus [5]): 55%; Activity (Mus musculus [6]): 81%; concentration at 336 h [7]: 10 µM; Activity (Mus musculus [8]): Dose-dependent effect
COc1cc(OC)c(-c2csc(C)n2)cc1/C=C/C(=O)c1ccc(C(=O)O)cc1	2500 nM	
COCCOCCOc1cc(OC)c(-c2cccs2)cc1/C=C/C(=O)c1ccc(C(=O)O)cc1	1300 nM	
COc1cc(OCC(CO)CO)c(-c2cccs2)cc1/C=C/C(=O)c1ccc(C(=O)O)cc1	41000 nM	
COc1cc(OC)c(-c2cc3ccccc3s2)cc1/C=C/C(=O)c1ccc(C(=O)NCCN2CCOCC2)cc1	800 nM	
COc1cc(OCC(CO)CO)c(/C=C/C(=O)c2ccc(C(=O)O)cc2)cc1-c1cccs1	21000 nM	
COc1cc(OC)c(-c2cc3ccccc3s2)cc1/C=C/C(=O)c1ccc(C(=O)NC(=O)C(C)C)cc1	1700 nM	
COc1cc(OCCCN2CCOCC2)c(/C=C/C(=O)c2ccc(C(=O)O)cc2)cc1-c1cccs1	900 nM	
COc1cc(OC)c(-c2cc3ccccc3s2)cc1/C=C/C(=O)c1ccc(C(=O)NC(C)=O)cc1	800 nM	
COc1cc(OC)c(-c2cccs2)cc1/C=C/C(=O)c1ccc(C(=O)O)cc1	3800 nM	
COc1cc(OC)c(-c2cc3ccccc3s2)cc1/C=C/C(=O)c1ccc(C(N)=O)cc1	200 nM	
COc1cc(OC)c(-c2ccc(C)s2)cc1/C=C/C(=O)c1ccc(C(=O)O)cc1	1000 nM	
COc1ccc(-c2cccs2)cc1/C=C/C(=O)c1ccc(C(=O)O)cc1	3100 nM	
COc1cc(OC)c(-c2cccs2)cc1/C=C/C(=O)c1ccccc1C(=O)O	8600 nM	
COc1cc(OCC(=O)N2CCOCC2)c(/C=C/C(=O)c2ccc(C(=O)O)cc2)cc1-c1cccs1	6000 nM	
COCCOCCOCCOc1cc(OC)c(-c2cccs2)cc1/C=C/C(=O)c1ccc(C(=O)O)cc1	4000 nM	
COc1cc(OCCN2CCOCC2)c(/C=C/C(=O)c2ccc(C(=O)O)cc2)cc1-c1cccs1	800 nM	
CCOc1cc(OC)c(/C=C/C(=O)c2ccc(C(=O)O)cc2)cc1-c1cccs1	4900 nM	
COCCOCCOc1cc(OC)c(/C=C/C(=O)c2ccc(C(=O)O)cc2)cc1-c1cccs1	6500 nM	
COc1cc(OC)c(-c2cc3ccccc3o2)cc1/C=C/C(=O)c1ccc(C(=O)O)cc1	300 nM	
CCOC(=O)c1ccc(C(=O)/C=C/c2cc(-c3cc4ccccc4s3)c(OC)cc2OC)cc1	3100 nM	
COc1cc(OC)c(-c2nc3ccccc3[nH]2)cc1/C=C/C(=O)c1ccc(C(=O)O)cc1	4400 nM	
CCc1cc(/C=C/C(=O)c2ccc(C(=O)O)cc2)c(OC)cc1OC	22000 nM	
COc1cc(OC)c(-c2cc3ccccc3s2)cc1/C=C/C(=O)c1ccc(C(=O)O)cc1	600 nM	Activity (Homo sapiens [9]): Active; Activity (Mus musculus [10]): Dose-dependent effect; Activity (Rattus norvegicus [11]): Dose-dependent effect; Activity (Rattus norvegicus [12]): Dose-dependent effect; Activity (Homo sapiens [13]): Active; Activity (Mus musculus [14]): Active; Activity (Mus musculus [15]): Active; Activity (PBMC): Active; Activity (Mus musculus [16]): Active; Activity (Mus musculus [8]): Dose-dependent effect
COc1cc(OC)c(-c2cccs2)cc1/C=C/C(=O)c1cccc(C(=O)O)c1	4200 nM	
